Test results taken from ChEMBL document CHEMBL1667727, “Sesquiterpenes from Chloranthus japonicus” (J Nat Prod, 2011).
pIC50: −log10 of the molar value.

Tests used:
Type in all cases: functional, cell-based
MCF7 = test: Cytotoxicity against human MCF7 cells by MTT assay
How it was run: (§1)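 In vitro cytotoxicity testing against a panel of eight cultured human tumor lines. Tissue origins: Lovo (colorectal cancer), Hepg2 (hepatoma), OSRC-2 (renal carcinoma), A549 (lung epithelial carcinoma), SKOV3 (ovarian carcinoma), HeLa (cervical cancer), MCF-7 (breast cancer) and SGC-7901 (gastric adenocarcinoma).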

LoVo = test: Cytotoxicity against human LoVo cells by MTT assay; how it was run: as §1
HepG2 = test: Cytotoxicity against human HepG2 cells by MTT assay; how it was run: as §1
SGC-7901 = test: Cytotoxicity against human SGC7901 cells by MTT assay; how it was run: as §1
SK-OV-3 = test: Cytotoxicity against human SKOV3 cells by MTT assay; how it was run: as §1
OS-RC-2 = test: Cytotoxicity against human OS-RC2 cells by MTT assay; how it was run: as §1
HeLa = test: Cytotoxicity against human HeLa cells by MTT assay; how it was run: as §1
A549 = test: Cytotoxicity against human A549 cells by MTT assay; how it was run: as §1

Measured: pIC50

CC1=C2C[C@@H]3[C@@](C)(C[C@]2(O)OC1=O)[C@H](O)CC[C@@]3(C)O [CHLORAEUDOLIDE]
< 5.00: all assays above

CC1=C2[C@H](O)C3=C(C=O)[C@H]4C[C@H]4[C@]3(C)C[C@@H]2OC1=O [CHLORAJAPOLIDE A]
< 5.00: all assays above

CC1=C2[C@@H]3O[C@H](O)C4=C3[C@@](C)(C[C@@H]2OC1=O)[C@@H]1C[C@H]41 [CHLORAJAPOLIDE B]
< 5.00: all assays above

CC1=C2CC3=C(CO)[C@H]4C[C@H]4[C@]3(C)C[C@@H]2OC1=O [CHLORAJAPOLIDE C]
< 5.00: all assays above

CC1=C2C[C@@H]3[C@@](C)(C[C@@H]2OC1=O)[C@@H]1C[C@@H]1[C@]3(O)CO [CHLORAJAPOLIDE D]
< 5.00: all assays above

CO[C@@]12OC(=O)C(CO)=C1C[C@H]1[C@H](COC(C)=O)[C@H]3C[C@H]3[C@]1(C)[C@@H]2O [CHLORAJAPOLIDE E]
< 5.00: all assays above

C/C=C(\C)C(=O)OC[C@@]1(O)C2[C@@H](O)C3=C(COC(=O)CCC(=O)OC)C(=O)O[C@@]34[C@@H]3C5=C(C[C@H]4[C@@]2(C)[C@@H]2C[C@@H]21)[C@H]1C[C@H]1[C@]5(C)[C@@H](O)C(=O)/C3=C(/C)C(=O)OC (some centres undefined) [CHLORAJAPONOL]
< 5.00: all assays above

C=C1[C@H]2C[C@H]2[C@]2(C)C[C@]3(O[C@@H]4O[C@H](CO)[C@@H](O)[C@H](O)[C@H]4O)OC(=O)C(C)=C3C[C@@H]12 [CHLORAJAPOSIDE]
< 5.00: all assays above
